We go through 12 compounds from ChEMBL document CHEMBL1144572, “Synthesis and biological evaluation of gamma-aminophosphonates as potent, subtype-selective sphingosine 1-phosphate receptor agonists and antagonists” (Bioorg Med Chem, 2007).

Structures are written as SMILES. Activity calls are given as the source filed them. The rule behind the calls is not given here.

Assay [1] has as its target T1, Sphingosine 1-phosphate receptor 5 (Homo sapiens, UniProt Q9H228). The assay is described as follows: Activity at human S1P5 receptor expressed in HEK293T cells by [35S]GTP-gamma-S binding assay. It counts as functional, cell-based, HEK-293T. A digest of the protocol:
(§1)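 Individual human S1P receptor subtypes and individual G protein subunits forced into expression in HEK293T cells; receptor-dependent [γ-35S]GTP binding measured in vitro. EC50 in nM as the mean of at least three experiments.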
On the technique in general: GTPγS resists hydrolysis and so accumulates on activated G proteins.

In assay [2] the target is T2, Sphingosine 1-phosphate receptor 3 (Homo sapiens, UniProt Q99500). The assay is described as follows: Efficacy at human S1P3 receptor expressed in HEK293T cells relative to S1P. It counts as functional, cell-based. The settings on record: HEK-293T. A digest of the protocol: (§2)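 Individual human S1P receptor subtypes co-expressed with individual G protein subunits in HEK293T cells; [γ-35S]GTP binding. Emax normalized to the maximal activation by endogenous S1P at each receptor.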

The target of assay [3] is T3, Sphingosine 1-phosphate receptor 1 (Homo sapiens, UniProt P21453). The assay is described as follows: Activity at human S1P1 receptor expressed in HEK293T cells by [35S]GTP-gamma-S binding assay. It counts as functional, cell-based, HEK-293T. The settings on record: for Activity: HEK-293T. Put shortly:
as §1

For assay [4], the target named is T2, Sphingosine 1-phosphate receptor 3. The assay can be described thus: Activity at human S1P3 receptor expressed in HEK293T cells by [35S]GTP-gamma-S binding assay. It counts as functional, cell-based, HEK-293T. As to conditions: for Activity: HEK-293T. A digest of the protocol:
as §1

The target in assay [5] is T1, Sphingosine 1-phosphate receptor 5. The assay is described as follows: Efficacy at human S1P5 receptor expressed in HEK293T cells relative to S1P. It counts as functional, cell-based. As to conditions: HEK-293T. Put shortly:
as §2

In assay [6] the target is T4, Sphingosine 1-phosphate receptor 2 (Homo sapiens, UniProt O95136). The assay is described as follows: Activity at human S1P2 receptor expressed in HEK293T cells by [35S]GTP-gamma-S binding assay. It counts as functional, cell-based, HEK-293T. As to conditions: for Activity: HEK-293T. Put shortly: as §1
For assay [7], the target named is T5, Sphingosine 1-phosphate receptor 4 (Homo sapiens, UniProt O95977).
T5 sequence (O95977 whole entry): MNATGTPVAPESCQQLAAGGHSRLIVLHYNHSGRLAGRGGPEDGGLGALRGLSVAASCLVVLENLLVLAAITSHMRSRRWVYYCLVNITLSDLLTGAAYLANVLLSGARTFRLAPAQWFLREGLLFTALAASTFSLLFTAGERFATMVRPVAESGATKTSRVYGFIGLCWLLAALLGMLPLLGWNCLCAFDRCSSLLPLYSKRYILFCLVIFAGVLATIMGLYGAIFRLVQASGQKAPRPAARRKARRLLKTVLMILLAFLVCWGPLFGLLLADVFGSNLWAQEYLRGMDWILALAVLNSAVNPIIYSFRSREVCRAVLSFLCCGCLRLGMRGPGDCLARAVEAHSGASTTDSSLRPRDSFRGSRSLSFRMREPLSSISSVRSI
The assay is described as follows: Activity at human S1P4 receptor expressed in HEK293T cells by [35S]GTP-gamma-S binding assay. It counts as functional, cell-based, HEK-293T. A digest of the protocol: as §1

In assay [8] the target is T6, Sphingosine 1-phosphate receptor 4 (Homo sapiens) (UniProt O95977).
T6 sequence (whole entry): T5 sequence (O95977 whole entry)
The assay is described as follows: Efficacy at human S1P4 receptor expressed in HEK293T cells relative to S1P. It counts as functional, cell-based. The settings on record: HEK-293T. Put shortly: as §2

Assay [9] addresses T4, Sphingosine 1-phosphate receptor 2. The assay can be described thus: Efficacy at human S1P2 receptor expressed in HEK293T cells relative to S1P. Format: functional, cell-based. The settings on record: HEK-293T. Put shortly:
as §2

Assay [10] concerns Mus musculus. The assay can be described thus: Inhibition of VPC44152-evoked lymphopenia in mouse at 22 mg/kg. On the set-up: dose 22 mg/kg. Format: functional, organism-based.
The target of assay [11] is T3, Sphingosine 1-phosphate receptor 1. The assay can be described thus: Displacement of [32P]S1P from human S1P1 receptor expressed in HEK293T cells. Format: cell-based, HEK-293T.
The subject of assay [12] is Mus musculus. The assay can be described thus: Effect on vascular permeability in C57BL/6 mouse assessed as capillary leakage in kidney at 25 mg/kg by Evans blue extravasation assay. It counts as functional, organism-based. More on the design: dose 25 mg/kg. A digest of the protocol: (§3)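 C57BL/6 mice given compound (25 mg/kg) or vehicle (2% hydroxypropyl β-cyclodextrin) two hours before 2% Evans blue dye (20 mg/kg) via jugular vein. Tissues harvested 30 min later. Dye extracted into formamide, read spectrometrically and quantified against a standard curve. n = 4 per group, mean ± SE, compared with vehicle.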

Assay [13] deals with T2, Sphingosine 1-phosphate receptor 3. The assay is described as follows: Displacement of [32P]S1P from human S1P3 receptor expressed in HEK293T cells. It counts as cell-based, HEK-293T.
For assay [14], the system named is Mus musculus. The assay can be described thus: Effect on vascular permeability in C57BL/6 mouse assessed as capillary leakage in lung at 25 mg/kg by Evans blue extravasation assay. It counts as functional, organism-based. More on the design: dose 25 mg/kg. Put shortly: as §3
In assay [15] the target is T3, Sphingosine 1-phosphate receptor 1. The assay is described as follows: Efficacy at human S1P1 receptor expressed in HEK293T cells relative to S1P. It counts as functional, cell-based. As to conditions: HEK-293T. Put shortly:
as §2

In general, EC50 refers to the concentration that produces a half-maximal response. Low values mean greater potency, high ones weaker potency. The term Ki denotes a measure of affinity in units of concentration, obtained from inhibition or displacement. The low end stands for higher affinity, the high end for lower affinity.

T2 sequence (Q99500 whole entry): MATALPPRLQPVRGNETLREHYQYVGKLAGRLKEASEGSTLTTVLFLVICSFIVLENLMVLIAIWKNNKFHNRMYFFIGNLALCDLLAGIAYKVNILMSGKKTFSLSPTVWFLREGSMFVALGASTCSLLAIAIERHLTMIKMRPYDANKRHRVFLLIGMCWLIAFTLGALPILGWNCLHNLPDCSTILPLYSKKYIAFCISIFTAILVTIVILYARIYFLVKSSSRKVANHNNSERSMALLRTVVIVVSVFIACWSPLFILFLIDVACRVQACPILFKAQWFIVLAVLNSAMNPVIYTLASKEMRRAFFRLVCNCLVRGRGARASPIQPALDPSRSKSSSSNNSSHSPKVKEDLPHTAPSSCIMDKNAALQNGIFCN
T1 sequence (Q9H228 whole entry): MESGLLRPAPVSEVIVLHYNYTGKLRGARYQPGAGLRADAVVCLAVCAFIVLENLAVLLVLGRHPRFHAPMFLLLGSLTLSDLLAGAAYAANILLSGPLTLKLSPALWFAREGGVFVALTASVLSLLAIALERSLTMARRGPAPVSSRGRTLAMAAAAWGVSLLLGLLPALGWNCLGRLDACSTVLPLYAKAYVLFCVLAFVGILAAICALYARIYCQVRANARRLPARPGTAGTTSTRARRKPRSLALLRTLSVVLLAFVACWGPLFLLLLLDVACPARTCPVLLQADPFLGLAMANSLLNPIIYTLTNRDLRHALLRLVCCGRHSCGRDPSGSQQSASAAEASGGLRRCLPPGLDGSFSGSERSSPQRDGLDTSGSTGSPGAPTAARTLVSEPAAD
T4 sequence (O95136 whole entry): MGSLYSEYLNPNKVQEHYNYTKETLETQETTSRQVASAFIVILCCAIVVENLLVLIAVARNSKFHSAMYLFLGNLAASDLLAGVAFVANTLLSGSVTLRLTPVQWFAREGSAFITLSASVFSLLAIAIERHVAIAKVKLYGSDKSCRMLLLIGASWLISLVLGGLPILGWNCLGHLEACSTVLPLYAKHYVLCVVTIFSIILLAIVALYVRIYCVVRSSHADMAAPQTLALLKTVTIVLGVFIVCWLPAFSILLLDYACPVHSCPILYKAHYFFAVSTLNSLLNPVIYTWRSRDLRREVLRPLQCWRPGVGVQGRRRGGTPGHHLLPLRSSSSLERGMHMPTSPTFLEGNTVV
T3 sequence (P21453 whole entry): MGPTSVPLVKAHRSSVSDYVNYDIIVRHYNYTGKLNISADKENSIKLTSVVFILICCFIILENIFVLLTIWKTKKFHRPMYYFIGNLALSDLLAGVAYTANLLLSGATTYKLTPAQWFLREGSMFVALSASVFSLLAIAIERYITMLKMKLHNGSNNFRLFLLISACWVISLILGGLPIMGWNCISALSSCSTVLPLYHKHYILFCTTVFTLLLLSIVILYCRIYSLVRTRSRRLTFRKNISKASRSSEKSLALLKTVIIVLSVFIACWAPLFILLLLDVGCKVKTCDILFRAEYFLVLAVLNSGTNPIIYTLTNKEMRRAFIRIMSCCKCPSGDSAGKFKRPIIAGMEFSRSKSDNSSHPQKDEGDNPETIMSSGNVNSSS

On to `CCCCCCCCCCc1ccc(NC(=O)[C@H](N)CCP(=O)(O)O)cc1`, for which the EC50 was 30 nM in assay [1]; 3.6 nM in [3]; 43 nM in assay [4]; 270 nM in assay [6]; 230 nM in assay [7]. Moreover, the ECmax amounted to 0.88 in [2], 0.77 in assay [5], 0.67 in assay [8] and 0.5 in [9].
Regarding `CCCCCCCCc1cccc(NC[C@H](N)CCP(=O)(O)O)c1`, the EC50 was found to be 41 nM in assay [1], 30 nM in [3] and 340 nM in [7]. Further, the ECmax in assay [2] came to 0; in [5] it was 0.61; in assay [8] it was 1.18; in assay [9] it was 0. Moreover, the result in [4] and in assay [6] was inactive.
On to `CCCCCCCCc1ccc(OC[C@H](N)CCP(=O)(O)O)cc1`, for which the EC50 in assay [1] came out at 47 nM; in [3], 140 nM; in assay [4], 100 nM; in assay [6], 530 nM; in assay [7], 150 nM. The ECmax came out at 0.53 in assay [2], 0.5 in [5], 0.9 in [8] and 0.5 in assay [9].
Regarding `CCCCCCCCc1cccc(NC(=O)[C@H](N)CCP(=O)(O)O)c1`, the result in the assay with Mus musculus [10], in the assay with Mus musculus [12] and in the assay with Mus musculus [14] was Active. Moreover, the EC50 was 33 nM in assay [1] and 6100 nM in [7]. In addition, the Ki in [11] stood at 30 nM; in [13] it was 300 nM. Besides, the ECmax in assay [2] turned out to be 0; in assay [5], 0.73; in [8], 1.42; in assay [9], 0. For the same compound, the result in assay [3], in [4] and in [6] was inactive.
On to `CCCCCCCCc1cccc(NC(=O)[C@@H](N)CCP(=O)(O)O)c1`, for which the ECmax in assay [2] and in assay [9] was 0 each time. The outcome in assay [3], in [4] and in assay [6] was inactive.
With `CCCCCCCCc1ccc(OC[C@@H](O)CCP(=O)(O)O)cc1`, the result in assay [1] (HEK-293T), in [4] and in assay [6] was inactive. The ECmax was 0 in assay [2], 0 in [5], 0.45 in [8] and 0 in assay [9]. The EC50 in [3] amounted to 33 nM; in [7], 440000 nM.
For the compound `CCCCCCCCc1ccc(NC(=O)[C@H](N)CCP(=O)(O)O)cc1`, the half-maximal effective concentration (EC50) worked out at 76 nM in assay [1], 27 nM in assay [3], 270 nM in [4] and 2300 nM in assay [7]. The ECmax in assay [2] is 0.38; in [5], 0.64; in [8], 0.8; in assay [9] it was 0. For the same compound, the outcome in [6] was inactive.
As for `CCCCCCCc1cccc(NC(=O)[C@H](N)CCP(=O)(O)O)c1`, in assay [2], the ECmax was found to be 0. Further, the result in assay [3] and in assay [4] was inactive.
For `CCCCCCCCc1ccc(OC[C@@H](N)CCP(=O)(O)O)cc1`, the EC50 in assay [1] came out at 31 nM; in assay [3], 68 nM; in [7], 147 nM. Besides, the ECmax was 0 in [2], 0.41 in [5], 0.71 in [8] and 0 in [9]. Moreover, the outcome in assay [4] and in [6] was inactive.
As to `CCCCCCCCc1ccc(CCC(N)(CO)COP(=O)(O)O)cc1` (stereo not drawn), the ECmax was determined as 0.5 in assay [2], 0.56 in assay [5], 0.9 in assay [8] and 0 in assay [9]. Moreover, the outcome in assay [6] was inactive. A half-maximal effect in assay [7] (EC50) was put at 4 nM.
With `CCCCCCCCc1ccc(NC(=O)[C@@H](N)CCP(=O)(O)O)cc1`, the ECmax in assay [2] was determined as 0.3; in assay [9], 0. Moreover, the values for the 50% effective concentration (EC50) in assay [3] and in [4] were 1200 nM and 15000 nM, respectively. Besides, the outcome in [6] and in [15] was inactive.
Consider `CCCCCCCCCCc1ccc(NC(=O)[C@H](N)CC(F)P(=O)(O)O)cc1` (stereo partly drawn), for which the ECmax in assay [2] amounted to 0.96; in assay [9], 0.47. For the same compound, the EC50 in assay [3] was determined as 2.1 nM; in assay [4] it was 23 nM; in assay [6] it was 490 nM.
